Data taken from ChEMBL document CHEMBL4715825, “Synthesis and biological evaluations of marine oxohexadecenoic acids: PPARα/γ dual agonism and anti-diabetic target gene effects” (Eur J Med Chem, 2018).
The source made the active and inactive calls. The rule behind the calls is not given here.

Tests used:
[1] = Cytotoxicity against African green monkey COS-1 cells assessed as cell viability at EC50 concentration for PPAR activation assay by XTT assay; type: cell-based; conditions: chlorocebus aethiops, read-out: Activity
In short: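 Run on COS-1 cells treated in parallel with the Gal4-LBD PPAR reporter assays. Metabolic NAD(P)H flux was measured by kit XTT assay per the maker's protocol. Absorbance was read at 450/690 nm.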

[2] = Cytotoxicity against African green monkey COS-1 cells assessed as cell viability at EC50 concentration for PPAR activation assay by LDH assay; type: cell-based; conditions: chlorocebus aethiops, read-out: Activity
In short: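 Assayed in the same COS-1 cultures as the Gal4-LBD PPAR reporter assays. Lactate dehydrogenase released into the medium was measured with a commercial kit per the maker's protocol. Absorbance was read at 492/750 nm.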

[3] = target: T1, Peroxisome proliferator-activated receptor gamma (Homo sapiens) (UniProt P37231); assay: Agonist activity at human PPARgamma in 8 day differentiated human SGBS cells assessed as decrease in TNF gene expression at 2 uM incubated for 24 hrs by SYBR-green based qPCR analysis
T1 sequence (whole entry): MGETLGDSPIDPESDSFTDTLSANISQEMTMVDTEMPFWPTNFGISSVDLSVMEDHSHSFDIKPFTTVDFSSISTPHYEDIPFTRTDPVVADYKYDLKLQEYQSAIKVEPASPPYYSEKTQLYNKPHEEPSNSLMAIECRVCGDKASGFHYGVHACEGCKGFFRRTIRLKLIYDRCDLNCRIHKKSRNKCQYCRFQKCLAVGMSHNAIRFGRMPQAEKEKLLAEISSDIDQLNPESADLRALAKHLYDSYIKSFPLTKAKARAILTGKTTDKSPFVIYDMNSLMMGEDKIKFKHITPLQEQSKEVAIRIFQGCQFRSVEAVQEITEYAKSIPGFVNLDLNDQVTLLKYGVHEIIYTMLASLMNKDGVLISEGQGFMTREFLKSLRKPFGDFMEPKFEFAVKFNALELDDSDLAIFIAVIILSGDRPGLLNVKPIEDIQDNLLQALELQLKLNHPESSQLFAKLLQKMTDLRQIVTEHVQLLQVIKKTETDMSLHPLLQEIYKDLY

[4] = target: T1, Peroxisome proliferator-activated receptor gamma (Homo sapiens); assay: Agonist activity at human PPARgamma in 8 day differentiated human SGBS cells assessed as decrease in CXCL5 gene expression at 2 uM incubated for 24 hrs by SYBR-green based qPCR analysis
[5] = target: T1, Peroxisome proliferator-activated receptor gamma (Homo sapiens); assay: Agonist activity at human PPARgamma in 8 day differentiated human SGBS cells assessed as decrease in […] gene expression at 2 uM incubated for 24 hrs by SYBR-green based qPCR analysis
[6] = target: T1, Peroxisome proliferator-activated receptor gamma (Homo sapiens); assay: Agonist activity at human PPARgamma in 8 day differentiated human SGBS cells assessed as decrease in IL-1 beta gene expression at 2 uM incubated for 24 hrs by SYBR-green based qPCR analysis
[7] = target: T1, Peroxisome proliferator-activated receptor gamma (Homo sapiens); assay: Agonist activity at human PPARgamma in 8 day differentiated human SGBS cells assessed as decrease in CXCL1 gene expression at 2 uM incubated for 24 hrs by SYBR-green based qPCR analysis
[8] = target: T2, Peroxisome proliferator-activated receptor alpha (Homo sapiens, UniProt Q07869); assay: Agonist activity at recombinant human PPARalpha LBD (168 to 468 residues) expressed in African green monkey COS-1 cells incubated for 18 hrs by luciferase reporter gene assay; type: cell-based
T2 sequence (Q07869 whole entry): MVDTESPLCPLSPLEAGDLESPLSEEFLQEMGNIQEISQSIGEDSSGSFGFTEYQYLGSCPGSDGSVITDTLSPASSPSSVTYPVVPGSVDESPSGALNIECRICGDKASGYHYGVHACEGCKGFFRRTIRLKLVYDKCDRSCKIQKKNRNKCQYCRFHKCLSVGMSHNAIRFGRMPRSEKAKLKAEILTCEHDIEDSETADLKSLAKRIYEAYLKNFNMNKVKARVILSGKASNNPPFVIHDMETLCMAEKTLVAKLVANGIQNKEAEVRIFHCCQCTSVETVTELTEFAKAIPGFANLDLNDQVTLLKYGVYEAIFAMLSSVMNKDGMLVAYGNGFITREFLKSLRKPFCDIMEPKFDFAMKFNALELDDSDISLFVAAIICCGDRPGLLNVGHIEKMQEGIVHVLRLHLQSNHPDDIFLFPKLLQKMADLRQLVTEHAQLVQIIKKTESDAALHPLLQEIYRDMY
In short: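 Transient Gal4 one-hybrid assay in COS-1 cells (7×10^4 per well), transfected 24 h after seeding. Plasmids were Gal4-DBD fused to the human nuclear receptor LBD, a 5×UAS-SV40 luciferase reporter and pRL-CMV Renilla control. Ligand in DMSO (final 0.1%) was added 5 h post-transfection. Dual-luciferase activity was read after 18 h, expressed as RLU, from three biological replicates in quadruplicate.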

Activity [3] | Activity [4] | Activity [5] | Activity [6] | Activity [7] | EC50 [8] | SMILES | viability [1] | viability [2]
inactive | inactive | inactive | inactive | inactive |  | CN(CCOc1ccc(CC2SC(=O)NC2=O)cc1)c1ccccn1 (configuration not stated) [ROSIGLITAZONE] | > 95% | > 95%
 |  |  |  |  | 35 µM | CCCCCCCCCCCCCCCC(=O)O [PALMITIC ACID] | > 90% | > 95%
 |  |  |  |  |  | Cc1cccc(Nc2cc(Cl)nc(SCC(=O)O)n2)c1C [PIRINIXIC ACID] | > 95% | > 95%
